Measured values reported in ChEMBL document CHEMBL4840316, “Structure-based screening for the discovery of 1,2,4-oxadiazoles as promising hits for the development of new anti-inflammatory agents interfering with eicosanoid biosynthesis pathways” (Eur J Med Chem, 2021).

Legend:
[1] = target: T1, Bifunctional epoxide hydrolase 2 (Homo sapiens) (UniProt P34913); assay: Inhibition of recombinant human sEH expressed in sf9 insect cells assessed as residual activity at 10 uM using PHOME as substrate preincubated for 15 mins followed by substrate addition and measured after 60 mins relative to control; settings: time 75.0 min
T1 sequence (whole entry): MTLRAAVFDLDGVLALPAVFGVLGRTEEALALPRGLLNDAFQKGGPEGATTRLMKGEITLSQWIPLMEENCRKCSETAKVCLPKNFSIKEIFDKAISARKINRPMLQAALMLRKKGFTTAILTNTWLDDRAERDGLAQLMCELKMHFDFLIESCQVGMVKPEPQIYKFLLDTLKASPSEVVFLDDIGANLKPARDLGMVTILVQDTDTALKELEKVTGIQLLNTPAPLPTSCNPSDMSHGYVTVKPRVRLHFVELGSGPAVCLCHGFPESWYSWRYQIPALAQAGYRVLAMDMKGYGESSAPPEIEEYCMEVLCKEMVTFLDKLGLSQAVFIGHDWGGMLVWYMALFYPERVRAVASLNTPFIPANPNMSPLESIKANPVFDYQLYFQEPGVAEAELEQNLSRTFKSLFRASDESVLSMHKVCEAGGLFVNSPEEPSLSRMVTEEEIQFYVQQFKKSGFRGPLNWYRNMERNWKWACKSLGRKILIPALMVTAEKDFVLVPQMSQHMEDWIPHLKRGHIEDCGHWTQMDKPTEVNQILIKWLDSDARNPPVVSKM
How it was run: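 Human recombinant sEH from baculovirus-infected Sf9 cells, affinity-purified. Diluted in 25 mM Tris pH 7 with 0.1 mg/mL BSA. Pre-incubated 15 min at room temperature with 10 µM compound or 0.1% DMSO. 50 µM PHOME added, run 60 min at room temperature, stopped with ZnSO4. Fluorescence read at ex 330 / em 465 nm.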

[2] = target: T2, Polyunsaturated fatty acid 5-lipoxygenase (Homo sapiens) (UniProt P09917); assay: Inhibition of 5-LO (unknown origin) expressed in Escherichia coli BL21 assessed as residual activity at 10 uM by RP-HPLC method relative to control
T2 sequence (whole entry): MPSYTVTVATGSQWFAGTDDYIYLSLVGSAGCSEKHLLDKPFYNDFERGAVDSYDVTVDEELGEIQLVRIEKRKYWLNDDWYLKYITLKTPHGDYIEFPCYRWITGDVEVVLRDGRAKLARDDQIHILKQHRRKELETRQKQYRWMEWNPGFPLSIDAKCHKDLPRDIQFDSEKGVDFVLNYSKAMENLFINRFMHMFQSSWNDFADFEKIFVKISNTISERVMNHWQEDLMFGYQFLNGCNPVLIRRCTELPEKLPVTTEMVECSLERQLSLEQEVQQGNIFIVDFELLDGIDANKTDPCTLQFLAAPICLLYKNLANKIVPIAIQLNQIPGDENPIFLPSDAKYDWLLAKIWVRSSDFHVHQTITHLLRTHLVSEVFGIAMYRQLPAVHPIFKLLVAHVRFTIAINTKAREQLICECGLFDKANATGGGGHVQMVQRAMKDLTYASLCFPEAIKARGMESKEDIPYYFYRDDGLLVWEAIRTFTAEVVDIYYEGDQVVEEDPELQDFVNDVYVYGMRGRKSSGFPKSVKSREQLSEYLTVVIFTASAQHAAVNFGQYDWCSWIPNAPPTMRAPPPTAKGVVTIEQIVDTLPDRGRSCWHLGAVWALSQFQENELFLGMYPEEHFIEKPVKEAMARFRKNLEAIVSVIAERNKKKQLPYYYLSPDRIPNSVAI
How it was run: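 Human recombinant 5-LO expressed in E. coli BL21 and purified on ATP-agarose. 0.5 µg enzyme in 1 mL PBS + 1 mM EDTA pre-incubated with compound or 0.1% DMSO for 10 min on ice. Reaction started with 20 µM AA and 2 mM CaCl2, run 10 min at 37 °C, stopped with ice-cold methanol. Products analysed; activity as % of control.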

Monocyte = assay: Cytotoxicity against human monocyte cells assessed as cell viability at 10 uM measured after 24 hrs by MTT assay; type: cell-based
How it was run: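 Human monocytes isolated from PBMC by adherence, 0.2 × 10^6 per well in buffer. Exposed to 10 µM compound or 0.5% DMSO for 24 h (37 °C, 5% CO2). MTT for 2 h, then SDS lysis (10%, pH 4.5) for 17 h. Absorbance read at 570 nm; viability as % of vehicle, n = 3.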

[3] = target: Prostaglandin G/H synthase 1 (Ovis aries) (UniProt P05979); assay: Inhibition of ovine COX-1 assessed as residual activity at 10 uM using arachidonic acid as substrate preincubated for 5 mins by RP-HPLC method relative to control; settings: time 10.0 min
Sequence of Prostaglandin G/H synthase 1 (Ovis aries) (P05979 whole entry, looked up): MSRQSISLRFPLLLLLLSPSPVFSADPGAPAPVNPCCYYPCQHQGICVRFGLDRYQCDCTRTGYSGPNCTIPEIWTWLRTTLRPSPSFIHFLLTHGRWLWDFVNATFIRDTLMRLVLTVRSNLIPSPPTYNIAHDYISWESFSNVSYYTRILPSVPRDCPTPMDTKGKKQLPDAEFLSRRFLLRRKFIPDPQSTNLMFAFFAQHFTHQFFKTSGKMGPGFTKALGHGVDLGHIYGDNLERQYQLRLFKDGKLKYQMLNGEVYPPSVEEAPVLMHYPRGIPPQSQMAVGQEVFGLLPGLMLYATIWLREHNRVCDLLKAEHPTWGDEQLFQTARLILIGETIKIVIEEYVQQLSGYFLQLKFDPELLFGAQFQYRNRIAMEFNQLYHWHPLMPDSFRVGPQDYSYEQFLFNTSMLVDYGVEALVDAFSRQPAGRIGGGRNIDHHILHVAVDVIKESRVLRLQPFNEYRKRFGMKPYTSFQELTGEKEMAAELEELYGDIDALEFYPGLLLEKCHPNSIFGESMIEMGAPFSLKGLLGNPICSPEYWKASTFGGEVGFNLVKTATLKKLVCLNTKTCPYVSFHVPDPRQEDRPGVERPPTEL

[4] = target: T2, Polyunsaturated fatty acid 5-lipoxygenase (Homo sapiens); assay: Inhibition of 5-LO in A23187/AA-stimulated human intact neutrophils assessed as reduction in LTB4/5-HETE formation by measuring residual activity at 10 uM measured after 20 mins by RP-HPLC method; type: tissue-based; settings: Neutrophil
How it was run: (§1)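 Human neutrophils at 5 × 10^6/mL in PBS with 0.1% glucose and 1 mM CaCl2. Pre-incubated with compound or 0.1% DMSO for 10 min at 37 °C. Stimulated with 2.5 µM A23187, with or without 20 µM AA, for 10 min at 37 °C. Stopped with cold methanol; PGB1 internal standard. LTB4, its trans isomers and 5-HETE quantified by SPE and RP-HPLC; % of control.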

[5] = target: T2, Polyunsaturated fatty acid 5-lipoxygenase (Homo sapiens); assay: Inhibition of 5-LO in A23187-stimulated human intact neutrophils assessed as reduction in LTB4/5-HETE formation by measuring residual activity at 10 uM measured after 20 mins by RP-HPLC method; type: tissue-based; settings: Neutrophil; how it was run: as §1
A549 = assay: Cytotoxicity against human A549 cells assessed as cell viability at 10 uM measured after 48 hrs by MTT assay; type: cell-based; settings: a549, 48 h
How it was run: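 A549 cells in DMEM + 10% FBS, 2 × 10^4 per well, seeded in triplicate. Exposed to 10 µM compound or 0.1% DMSO for 48 h at 37 °C, 5% CO2. MTT added for 1 h, formazan dissolved in DMSO, absorbance read at 570 nm. Viability given as % of vehicle, n = 3.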

[6] = target: T3, Prostaglandin E synthase (Homo sapiens) (UniProt O14684); assay: Inhibition of mPGES-1 obtained from IL-beta stimulated human A549 cells microsomes assessed as residual activity by measuring conversion of PGH2 to PGE2 at 10 uM by cell-free RP-HPLC method; settings: Microsome
T3 sequence (whole entry): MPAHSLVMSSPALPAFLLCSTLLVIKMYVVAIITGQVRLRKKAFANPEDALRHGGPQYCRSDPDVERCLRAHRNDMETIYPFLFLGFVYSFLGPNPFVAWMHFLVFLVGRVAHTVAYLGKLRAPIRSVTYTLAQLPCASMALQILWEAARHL
How it was run: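 Microsomes from A549 cells stimulated with IL-1β (1 ng/ml) for 48 h. Diluted in 0.1 M potassium phosphate pH 7.4 with 2.5 mM glutathione. Pre-incubated 15 min on ice with compound (single 10 µM, or 0.03–10 µM for the curve) or 1% DMSO. 20 µM PGH2 added for 1 min; stopped with FeCl3/citric acid containing 11β-PGE2 standard. PGE2 measured by SPE and RP-HPLC. n = 3.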

Activity [1] [%] | Activity [2] [%] | Activity [3] [%] | Activity [4] [%] | Activity [5] [%] | Activity [6] [%] | SMILES | Activity (Monocyte) | Activity (A549)
> 50 | 10.3 | 34.7 | 18.5 | 1.7 | 25.4 | Oc1c(F)c(F)cc(-c2nc(-c3ccc(-c4ccsc4)cc3)no2)c1F | Non-Toxic | Non-Toxic
> 50 | 105 | 47.7 | 14.9 | 19.9 | 76.4 | Oc1cccc(CCc2nc(-c3ccc(-c4ccsc4)cc3)no2)c1 | Non-Toxic | Non-Toxic
